# KCNQ1 pot – human KCNQ1 channel potentiation or activation. CHO-K1 KCNQ1, thallium flux FluxOR fluorescence; active compounds read high. B-score at 10 µM. AID 2648. P51787. hit rate 0.35% among 310,000;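 active means fluorescence ratio B-score, a plate-corrected score, at least three library SD, with initial intensity B-score within 5 SD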
# Target sequence (P51787 whole entry, looked up): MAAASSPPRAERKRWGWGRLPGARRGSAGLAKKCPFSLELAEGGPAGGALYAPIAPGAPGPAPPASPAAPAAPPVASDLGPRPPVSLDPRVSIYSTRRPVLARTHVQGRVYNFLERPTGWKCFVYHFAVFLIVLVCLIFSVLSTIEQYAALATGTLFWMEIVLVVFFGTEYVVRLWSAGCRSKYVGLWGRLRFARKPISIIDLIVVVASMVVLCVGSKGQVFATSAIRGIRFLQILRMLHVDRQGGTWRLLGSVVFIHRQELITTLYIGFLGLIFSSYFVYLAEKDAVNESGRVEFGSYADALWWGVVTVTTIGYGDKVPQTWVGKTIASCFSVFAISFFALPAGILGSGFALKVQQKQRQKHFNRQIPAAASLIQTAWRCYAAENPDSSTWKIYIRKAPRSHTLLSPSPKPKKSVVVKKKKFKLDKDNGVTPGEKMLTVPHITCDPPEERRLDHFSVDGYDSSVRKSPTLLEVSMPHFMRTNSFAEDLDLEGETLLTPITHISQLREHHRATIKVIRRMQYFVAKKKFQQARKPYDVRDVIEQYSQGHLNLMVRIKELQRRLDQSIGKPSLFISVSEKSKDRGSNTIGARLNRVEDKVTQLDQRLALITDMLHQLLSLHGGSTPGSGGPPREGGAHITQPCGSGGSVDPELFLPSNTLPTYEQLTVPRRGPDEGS
#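 assay system = CHO-K1 cells stably expressing KCNQ1 | medium = assay buffer, equal DMSO in all wells | timing = 37 °C overnight plating, 90-min dark dye load, 20-min compound pretreatment | measured by = kinetic FluxOR thallium fluorescence, 10-s 1-Hz baseline, 110-s post-stimulus read | measure = fluorescence change relative to baseline, converted to B score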
# hERG rescue – shields human hERG channel from block by proarrhythmic agents; Q12809; CHO-hERG, FluxOR thallium flux, dofetilide IC70 present; activation (rescue from dofetilide block), less the hit threshold, % at 10 µM; hit rate 0.51% among 310,000; AID 1511;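 active means activation above the mean of controls blocked by dofetilide plus 5 SD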;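 further: thallium influx through hERG after potassium depolarization seen as dye fluorescence rise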
# Kir21 block – Kir2.1 (mouse) channel inhibition; B-score at 10 µM; hit rate 0.85% among 310,000; AID 1672; HEK293-Kir2.1, FluxOR thallium flux fluorescence; active compounds read low;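 active means fluorescence ratio B-score at or below minus 3 SD of library scores, with starting-brightness B-score within 2 SD, cut at about -4.2 in these data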;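 further: channel flux triggered by added potassium and thallium sulfate stimulus; B-score of peak minus minimum fluorescence over baseline after thallium stimulus; more negative B-score means stronger Kir2.1 block with less thallium influx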
# KCNQ1 block – human KCNQ1 channel inhibition | CHO-K1 KCNQ1, FluxOR thallium flux fluorescence; active compounds read high | hit rate 1.3% among 310,000 | P51787 | B-score at 10 µM | AID 2642;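 active means compounds whose thallium flux B-score, printed positive for inhibition, exceeds three library SD while starting fluorescence stays within three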;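 further: channel opened by potassium depolarization with thallium stimulus after 20 min compound exposure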
# KCNK9 inh – human KCNK9 channel inhibition | HEK293 KCNK9, FluxOR thallium flux fluorescence; active compounds read low | B-score at 10 µM | hit rate 1.2% among 310,000 | AID 488922;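 active means ratio B-score over 3 SD below the library mean, with starting fluorescence within 5 SD of its mean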;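 further: negative B-score means less thallium flux so channel inhibition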
# KCNK3 inh – human KCNK3 channel inhibition, primary screen; O14649; CHO-KCNK3 thallium flux, FluxOR fluorescence; active compounds read low; hit rate 0.84% among 340,000; B-score at 10 µM; AID 602410;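 active means B-score under library mean minus 4 SD, starting fluorescence ratio at most library mean plus 5 SD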;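 further: more negative B-score means stronger inhibition of thallium flux through KCNK3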
# KCNK3 confirm – human KCNK3 channel inhibition, confirmation assay; shares compounds with KCNK3 inh; CHO-KCNK3 thallium flux, FluxOR fluorescence; 0% buffer, 100% carvedilol maximal block; ratio percent of control, % at 10 µM; hit rate 99% among 2,400; AID 651638;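 active means ratio percent of control, averaged over triplicates, above buffer control mean plus 5 SD, cut at about 64% in these data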;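 further: ratio is the fluorescence rise from min to max over baseline after thallium stimulus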
# KCNK3 noninduced – KCNK3 inhibitor counter-screen hit in non-induced cells | hit rate 40% among 2,400 | shares compounds with KCNK3 inh | thallium flux ratio (lower = more inhibition) at 10 µM | AID 651747 | non-induced KCNK3 parental cells, FluxOR thallium flux; active compounds read low;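 active means thallium flux ratio, averaged over three wells, more than 5 SD below the buffer control mean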;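 further: host cells are CHO cells without KCNK3 induction; ratio is peak minus trough fluorescence over baseline then normalized to buffer controls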
# * = called active by the depositor; i = inactive; nt = no result given. Only some compounds are listed: those with a hit (about 3.7% of all), similar ones and a draw of the others.
SMILES,KCNQ1 pot,hERG rescue,Kir21 block,KCNQ1 block,KCNK9 inh,KCNK3 inh,KCNK3 confirm,KCNK3 noninduced
CCc1cccc(NC2c3ccccc3C(=O)N2c2cccnc2)c1 (stereo not drawn),i,-13.3,-1.38,i,i,-10.6*,100.3*,i
COc1ccc(Br)cc1C(=O)Nc1ccccc1N1CCCC1,i,-11.5,0.16,i,i,-9.84*,111.0*,0.147*
COc1cc2cc(CN(Cc3cccs3)C(=S)Nc3ccccc3)c(=O)[nH]c2cc1OC,i,-21.4,-0.63,i,i,i,nt,nt
COc1cc(C)c(C(=O)Oc2cc(C)c(C(=O)O)c(O)c2C)c(O)c1C(=O)O,i,-3.2,-1.13,i,i,i,nt,nt
COc1ccccc1/C=C/C1C(C(=O)OCC(C)C)=C(C)N=C2SCCC(=O)N21 (stereo not drawn),i,-3.0,0.39,i,i,-9.33*,92.3*,0.16*
CN(CCOc1ccc(Cl)cc1)C(=O)c1cc(-c2ccco2)nc2ccccc12,i,-32.2,0.85,i,i,-10.4*,117.3*,0.135*
Cc1ccc(NC(=O)c2cc3ccccc3o2)nc1,i,-4.3,-1.11,i,i,i,nt,nt
Cc1ccc(NC(=O)COC(=O)CCc2ccccc2)cc1S(=O)(=O)N1CCOCC1,nt,nt,nt,nt,nt,i,nt,nt
COc1cc(NC(=O)CSc2nc3[nH]c(=O)cc(O)c3s2)cc(OC)c1OC,nt,nt,nt,nt,nt,i,nt,nt
CC(C)C(CCN1C(=O)c2ccccc2C1=O)c1ccco1 (stereo not drawn),i,-15.6,-0.41,i,i,i,nt,nt
COc1ccc(Cl)cc1NC(=O)N1CCN(c2ccccc2OC)CC1,i,-12.6,-0.07,i,i,-10.8*,81.7*,i
CCCCCCOc1ccc(/C(C)=N/NC2=NCCN2)cc1[N+](=O)[O-],i,-20.7,0.81,i,i,i,nt,nt
COc1cc(NC(=O)CN2C(=O)COc3ccccc32)cc(OC)c1,nt,nt,nt,nt,nt,i,nt,nt
Cc1ccc(S(=O)(=O)N2CCN(c3ncnc4scc(-c5ccccc5)c34)CC2)cc1,nt,nt,nt,nt,nt,i,nt,nt
CCOc1cc(CNc2ccccc2)cc(Br)c1OCc1ccc(F)cc1,i,-9.6,0.38,i,i,-8.76*,84.3*,0.159*
Cc1ccc(C)c(NC(=S)NC23CN4CN(CN(C4)C2)C3)c1,i,-17.8,0.04,i,i,i,nt,nt
CCc1ccc(CNC(=O)CCn2ccc3cc(S(=O)(=O)N4CCCC4)ccc32)cc1,i,-6.5,-1.3,i,i,-10.4*,117.3*,0.154*
Cc1ccc(-c2nc(NC(=O)c3cc(C(C)(C)C)nn3C)sc2C)cc1Cl,i,-21.8,-0.02,10*,i,-9.19*,96.3*,0.143*
Cc1nn(-c2ccccc2)c(N2CCCC2)c1/C=N/NC(=S)Nc1cc(C(F)(F)F)ccc1Cl,i,-11.5,1.6,i,i,i,nt,nt
COc1cc2ccccc2cc1C(=O)N(CCN(C)C)c1nc2ccc(C)cc2s1,i,-14.3,1.39,i,i,i,nt,nt
CN(Cc1cnn(C)c1)Cc1nc(Cc2ccccc2Cl)no1,i,-4.8,-0.67,i,i,i,nt,nt
Cc1cc(N/N=C/c2ccc3c(c2)OCO3)nc2ccccc12,i,-8.9,-0.65,i,i,-10.7*,113.0*,i
COc1ccc(Cc2nnc(SCC(=O)Nc3ccc(N4CCOCC4)cc3)o2)cc1,i,-1.1,0.55,i,i,i,nt,nt
COc1cc(Cl)c(C)cc1NC(=O)CSc1ccccc1,i,-6.0,-2.19,i,i,-9.39*,113.0*,i
Oc1cccc(-c2nc3ccc4ccccc4c3c3c2CCC3)c1,i,-10.5,-0.08,i,i,-18.9*,111.0*,0.146*
SMILES,KCNQ1 pot,hERG rescue,Kir21 block,KCNQ1 block,KCNK9 inh,KCNK3 inh,KCNK3 confirm,KCNK3 noninduced
COc1ccccc1-c1c(C)oc2c(CN3CCN(CCO)CC3)c(O)ccc2c1=O,i,-10.9,0.99,i,i,-19.8*,59.0*,i
CCC(=O)Nc1ccccc1C(=O)OCc1ccc(C(=O)c2ccccc2)cc1,i,-13.9,1.53,i,i,-9.26*,98.3*,i
CN(CCc1ccccc1)C(=O)c1ccc(NC(=O)Cc2ccc(NC(=O)C3CCN(C(=O)CCc4ccccc4)CC3)cc2)cc1,nt,nt,nt,nt,nt,i,nt,nt
CC(C)(C)OC(=O)N(CCc1ccccc1)Cc1ccc(OCc2cccc(NC(=O)C3CCC3)c2)cc1,nt,nt,nt,nt,nt,i,nt,nt
Nc1c(Cl)ncnc1NCC(O)CO (stereo not drawn),i,-9.3,0,i,i,i,nt,nt
COc1ccc(N=Cc2c(O)c3ccccc3n2C(C)=O)cc1,i,-16.7,-4.71,i,i,-12.9*,142.7*,0.0977*
Cn1c(=O)cc(OCC(=O)NCc2cccs2)c2ccccc21,i,-2.5,0,i,i,i,nt,nt
CCc1ccccc1N1CC(C(=O)Nc2cc(S(=O)(=O)N3CCCC3)ccc2Cl)CC1=O (stereo not drawn),nt,nt,nt,nt,nt,i,nt,nt
Cc1csc(SCC(=O)c2cc(C)n(Cc3cccs3)c2C)n1,i,-7.3,-0.93,i,i,-9.5*,132.7*,0.139*
O=S(Cc1ccc(Br)cc1)Cc1nnc(SCc2ccc(Cl)cc2)n1-c1ccccc1 (stereo not drawn),i,-7.1,-0.25,i,i,-10.3*,98.3*,i
CC(C)C[C@@H](CN)NC(=O)c1nc[nH]c1C(=O)N[C@@H](CC(C)C)C(=O)CNC[C@H](C)NC(=O)c1nc[nH]c1C(=O)N[C@@H](CC(=O)O)C(=O)O,nt,nt,nt,nt,nt,i,nt,nt
CCCCC/C=C/C1=CC(=O)C[C@H](c2ccc(OC)c(OC)c2)C1,nt,nt,nt,nt,nt,i,nt,nt
CCOC(=O)c1cc(C)sc1NC(=O)CSC1=NCCS1,i,-8.8,-2,i,i,-11.5*,119.3*,i
Cc1nc(SCc2ccccc2C#N)n[nH]1,i,-6.5,0.41,i,i,i,nt,nt
COCCNC(=O)C(c1ccc(F)cc1)N(C(=O)CCC(=O)Nc1ccccn1)C1CCCCC1 (stereo not drawn),i,-5.4,2.03,i,i,i,nt,nt
Cc1cc2c(SCC(=O)Nc3cccc(O)c3)ncnc2s1,nt,nt,nt,nt,nt,i,nt,nt
